Test system: U2OS
Experiment: Multiplex assay against U2OS
Type: toxicity, cell-based
Details: human
Outline: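 Imaging took place on a CQ1 microscope at 37°C and 5% CO2 once compound had been added to live cells stained at seeding with Hoechst33342, BioTracker Green Microtubule Cytoskeleton Dye, MitoTracker Red and Annexin V Alexa Fluor 680. CellPathfinder machine-learning gating classed cells as Hoechst high-intensity objects or normal cells, classed normal cells as having healthy, pyknosed or fragmented nuclei, and classed pyknosed cells as mitotic or apoptotic. Tubulin, mitochondrial-mass and membrane-permeability phenotypes are per cents of the healthy-nucleus cells.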

[1] = 12 h, 1 µM, compound concentration 1 uM, replicate 1
[2] = 12 h, 1 µM, compound concentration 1 uM, replicate 2
[3] = 12 h, 10 µM, compound concentration 10 uM, replicate 1
[4] = 12 h, 10 µM, compound concentration 10 uM, replicate 2
[5] = 24 h, 1 µM, compound concentration 1 uM, replicate 1
[6] = 24 h, 1 µM, compound concentration 1 uM, replicate 2
[7] = 24 h, 10 µM, compound concentration 10 uM, replicate 1
[8] = 24 h, 10 µM, compound concentration 10 uM, replicate 2
[9] = 48 h, 1 µM, compound concentration 1 uM, replicate 1
[10] = 48 h, 1 µM, compound concentration 1 uM, replicate 2
[11] = 48 h, 10 µM, compound concentration 10 uM, replicate 1
[12] = 48 h, 10 µM, compound concentration 10 uM, replicate 2

SMILES: Cc1c(Cc2ccc3ccccc3n2)c2cc(F)ccc2n1CC(=O)O [TIMAPIPRANT]
- Population Apoptotic (%) [1]: 84%
- Population Fragmented Nuclei (%) [1]: 21%
- Population Healthy Nuclei (%) [1]: 69%
- Population Hoechst High Intensity Objects (%) [1]: 2%
- Population Membrane Permeable-Phenotype (%) [1]: 3%
- Population Mitochondria Different-Phenotype (%) [1]: 1%
- Population Mitotic Cells (%) [1]: 16%
- Population Normal (%) [1]: 97%
- Population Pyknosed Nuclei (%) [1]: 8%
- Population Tubulin-Different-Phenotype (%) [1]: 1%
- Total Cell Count [1]: 298
- Population Apoptotic (%) [2]: 83%
- Population Fragmented Nuclei (%) [2]: 22%
- Population Healthy Nuclei (%) [2]: 70%
- Population Hoechst High Intensity Objects (%) [2]: 1%
- Population Membrane Permeable-Phenotype (%) [2]: 4%
- Population Mitochondria Different-Phenotype (%) [2]: 4%
- Population Normal (%) [2]: 98%
- Population Pyknosed Nuclei (%) [2]: 6%
- Population Tubulin-Different-Phenotype (%) [2]: 3%
- Total Cell Count [2]: 94
- Population Apoptotic (%) [3]: 75%
- Population Fragmented Nuclei (%) [3]: 30%
- Population Healthy Nuclei (%) [3]: 62%
- Population Hoechst High Intensity Objects (%) [3]: 2%
- Population Membrane Permeable-Phenotype (%) [3]: 4%
- Population Mitochondria Different-Phenotype (%) [3]: 1%
- Population Mitotic Cells (%) [3]: 25%
- Population Normal (%) [3]: 97%
- Population Pyknosed Nuclei (%) [3]: 6%
- Population Tubulin-Different-Phenotype (%) [3]: 2%
- Total Cell Count [3]: 244
- Population Apoptotic (%) [4]: 68%
- Population Fragmented Nuclei (%) [4]: 12%
- Population Healthy Nuclei (%) [4]: 75%
- Population Hoechst High Intensity Objects (%) [4]: 0%
- Population Membrane Permeable-Phenotype (%) [4]: 6%
- Population Mitochondria Different-Phenotype (%) [4]: 3%
- Population Mitotic Cells (%) [4]: 31%
- Population Normal (%) [4]: 99%
- Population Pyknosed Nuclei (%) [4]: 12%
- Population Tubulin-Different-Phenotype (%) [4]: 3%
- Total Cell Count [4]: 132
- Population Apoptotic (%) [5]: 96%
- Population Fragmented Nuclei (%) [5]: 18%
- Population Healthy Nuclei (%) [5]: 73%
- Population Hoechst High Intensity Objects (%) [5]: 1%
- Population Membrane Permeable-Phenotype (%) [5]: 6%
- Population Mitochondria Different-Phenotype (%) [5]: 3%
- Population Mitotic Cells (%) [5]: 3%
- Population Normal (%) [5]: 98%
- Population Pyknosed Nuclei (%) [5]: 7%
- Population Tubulin-Different-Phenotype (%) [5]: 4%
- Total Cell Count [5]: 371
- Population Apoptotic (%) [6]: 100%
- Population Fragmented Nuclei (%) [6]: 19%
- Population Membrane Permeable-Phenotype (%) [6]: 7%
- Population Mitochondria Different-Phenotype (%) [6]: 2%
- Population Mitotic Cells (%) [6]: 0%
- Population Tubulin-Different-Phenotype (%) [6]: 3%
- Total Cell Count [6]: 117
- Population Apoptotic (%) [7]: 94%
- Population Fragmented Nuclei (%) [7]: 26%
- Population Healthy Nuclei (%) [7]: 66%
- Population Hoechst High Intensity Objects (%) [7]: 1%
- Population Membrane Permeable-Phenotype (%) [7]: 6%
- Population Mitochondria Different-Phenotype (%) [7]: 2%
- Population Mitotic Cells (%) [7]: 5%
- Population Normal (%) [7]: 98%
- Population Pyknosed Nuclei (%) [7]: 6%
- Population Tubulin-Different-Phenotype (%) [7]: 3%
- Total Cell Count [7]: 278
- Population Apoptotic (%) [8]: 72%
- Population Fragmented Nuclei (%) [8]: 18%
- Population Healthy Nuclei (%) [8]: 74%
- Population Hoechst High Intensity Objects (%) [8]: 0%
- Population Membrane Permeable-Phenotype (%) [8]: 8%
- Population Mitotic Cells (%) [8]: 27%
- Population Normal (%) [8]: 100%
- Population Pyknosed Nuclei (%) [8]: 7%
- Total Cell Count [8]: 152
- Population Apoptotic (%) [9]: 88%
- Population Fragmented Nuclei (%) [9]: 16%
- Population Healthy Nuclei (%) [9]: 77%
- Population Hoechst High Intensity Objects (%) [9]: 1%
- Population Membrane Permeable-Phenotype (%) [9]: 4%
- Population Mitochondria Different-Phenotype (%) [9]: 3%
- Population Mitotic Cells (%) [9]: 11%
- Population Normal (%) [9]: 98%
- Population Pyknosed Nuclei (%) [9]: 6%
- Population Tubulin-Different-Phenotype (%) [9]: 3%
- Total Cell Count [9]: 536
- Population Apoptotic (%) [10]: 90%
- Population Fragmented Nuclei (%) [10]: 22%
- Population Healthy Nuclei (%) [10]: 71%
- Population Hoechst High Intensity Objects (%) [10]: 2%
- Population Membrane Permeable-Phenotype (%) [10]: 12%
- Population Mitochondria Different-Phenotype (%) [10]: 5%
- Population Mitotic Cells (%) [10]: 10%
- Population Normal (%) [10]: 97%
- Population Tubulin-Different-Phenotype (%) [10]: 6%
- Total Cell Count [10]: 168
- Population Apoptotic (%) [11]: 100%
- Population Fragmented Nuclei (%) [11]: 19%
- Population Healthy Nuclei (%) [11]: 74%
- Population Hoechst High Intensity Objects (%) [11]: 0%
- Population Membrane Permeable-Phenotype (%) [11]: 3%
- Population Mitochondria Different-Phenotype (%) [11]: 1%
- Population Mitotic Cells (%) [11]: 0%
- Population Normal (%) [11]: 99%
- Population Pyknosed Nuclei (%) [11]: 6%
- Population Tubulin-Different-Phenotype (%) [11]: 1%
- Total Cell Count [11]: 392
- Population Apoptotic (%) [12]: 92%
- Population Fragmented Nuclei (%) [12]: 13%
- Population Healthy Nuclei (%) [12]: 80%
- Population Hoechst High Intensity Objects (%) [12]: 2%
- Population Membrane Permeable-Phenotype (%) [12]: 5%
- Population Mitochondria Different-Phenotype (%) [12]: 3%
- Population Mitotic Cells (%) [12]: 7%
- Population Normal (%) [12]: 97%
- Population Tubulin-Different-Phenotype (%) [12]: 3%
- Total Cell Count [12]: 204

Source: ChEMBL document CHEMBL5058577, “EUbOPEN Chemogenomics Library 2 (Multiplex)” (2022)
